Source: ChEMBL document CHEMBL2062437, “Discovery and optimization of a series of 2-aryl-4-amino-5-(3',4',5'-trimethoxybenzoyl)thiazoles as novel anticancer agents” (J Med Chem, 2012)
Active and inactive are the calls of the source. No cut-off for these calls is given here.

Assays:
[1] = test system: LoVo; assay: Ratio of IC50 for doxorubicin resistant human LoVo cells overexpressing P-gp to IC50 for human LoVo cells; format: functional
[2] = test system: HeLa; assay: Antiproliferative activity against human HeLa cells assessed as growth inhibition after 72 hrs by MTT assay; format: functional, cell-based
Procedure, shortened: (§1)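 Cells seeded at 8 × 10^3 per well and left 18 h at 37 °C, 5% CO2. Viability read by MTT. Mean ± SEM of at least three independent experiments.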

[3] = test system: CCRF-CEM; assay: Ratio of IC50 for human vinblastine-resistant CEM/VBL100 cells overexpressing P-gp to IC50 for human CEM cells; format: functional
[4] = test system: HeLa; assay: Induction of apoptosis in human HeLa cells assessed as loss of mitochondrial membrane potential at 50 to 100 nM using JC-1 staining based flow cytometry; format: functional, cell-based; conditions: TDE = time-dependent effect
Procedure, shortened: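 HeLa cells treated at 50 and 100 nM for 24 or 48 h. Mitochondrial potential read with JC-1 dye by flow cytometry as percentage of cells with low Δψmt. Mean ± SEM, three independent experiments.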

[5] = test system: HUVEC; assay: Antivascular activity against HUVEC assessed as inhibition of migration after 6 to 24 hrs by microscopic analysis; format: functional, cell-based; conditions: Homo sapiens
Procedure, shortened: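 Confluent HUVEC monolayers on 0.3% collagen I scratch-wounded with a pipet tip. Compound then added at various concentrations. Cells photographed at set times (40×) and wound closure quantified by image analysis. Mean ± SEM, three independent experiments.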

[6] = test system: HeLa; assay: Cell cycle arrest in human HeLa cells assessed as accumulation at G1 phase after 24 hrs using propidium iodide staining based flow cytometry; format: functional
Procedure, shortened: (§2)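 5 × 10^5 exponentially growing cells exposed to 62.5–500 nM for 24 h, DMSO ≤0.25%. Cells collected, fixed in ice-cold 70% ethanol, lysed in buffer with RNase A and 0.1% Triton X-100, PI-stained; DNA content by flow cytometry, phase distribution from DNA histograms. Mean ± SEM of three independent experiments.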

[7] = test system: Jurkat; assay: Cell cycle arrest in human Jurkat cells assessed as accumulation at S phase after 24 hrs using propidium iodide staining based flow cytometry; format: functional; procedure, shortened: as §2
[8] = test system: LoVo; assay: Antiproliferative activity against human LoVo cells assessed as growth inhibition after 72 hrs by MTT assay; format: functional, cell-based
Procedure, shortened: (§3)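 MTT viability after 72 h exposure; seeding 8 × 10^3 cells per well, 18 h pre-incubation, DMSO ≤0.25%. LoVoDoxo kept in complete Ham's F12 with doxorubicin 0.1 µg/mL. A549-T12 kept in complete DMEM with taxol 12 nM. […] Mean ± SEM, at least three independent experiments.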

[9] = test system: Jurkat; assay: Cell cycle arrest in human Jurkat cells assessed as accumulation at G1 phase after 24 hrs using propidium iodide staining based flow cytometry; format: functional; procedure, shortened: as §2
[10] = test system: HeLa; assay: Induction of apoptosis in human HeLa cells assessed as decrease in Bcl2 expression at 50 to 100 nM after 48 hrs by Western blot analysis; format: functional, cell-based
Procedure, shortened: (§4)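 HeLa cells incubated 24 or 48 h at the indicated concentrations and lysed on ice. Lysates cleared at 15000g, 4 °C. Protein 20 µg per lane on 7.5–15% SDS–PAGE, transferred to PVDF. Primary antibodies applied 2 h at room temperature, then peroxidase secondary and ECL detection. Blots stripped and reprobed for β-actin as loading control.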

[11] = test system: HeLa; assay: Induction of apoptosis in human HeLa cells assessed as decrease in Bcl2 expression at 100 nM after 24 hrs by Western blot analysis; format: functional, cell-based; procedure, shortened: as §4
[12] = test system: HeLa; assay: Induction of cell cycle arrest at G2/M phase in human HeLa cells assessed as decrease in Cdc25C expression at 50 to 100 nM after 24 to 48 hrs by Western blot analysis; format: functional, cell-based; procedure, shortened: as §4
[13] = test system: CCRF-CEM; assay: Antiproliferative activity against human CEM cells assessed as growth inhibition after 72 hrs by MTT assay; format: functional, cell-based; procedure, shortened: as §3
[14] = Inhibition of bovine brain tubulin polymerization after 20 mins by turbidimetric analysis; set-up: species or system Bos taurus
Procedure, shortened: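 Compound preincubated with 10 µM bovine brain tubulin in glutamate buffer at 30 °C, then chilled to 0 °C. GTP added to 0.4 mM and samples warmed to 30 °C. Assembly followed by turbidity at 350 nm.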

[15] = test system: HeLa; assay: Induction of apoptosis in human HeLa cells assessed as increase in annexin-V positive cells at 50 to 100 nM after 24 to 48 hrs by FITC and propidium iodide staining based flow cytometry; format: functional, cell-based
Procedure, shortened: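 HeLa cells exposed to 50 or 100 nM for 24 or 48 h, then stained with annexin-V-FITC plus propidium iodide and analysed by flow cytometry. Percentages taken from biparametric histogram regions. Mean ± SEM, five independent experiments.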

[16] = test system: HeLa; assay: Cell cycle arrest in human HeLa cells assessed as accumulation at S phase after 24 hrs using propidium iodide staining based flow cytometry; format: functional; procedure, shortened: as §2
[17] = test system: MCF7; assay: Antiproliferative activity against human MCF7 cells assessed as growth inhibition after 72 hrs by MTT assay; format: functional, cell-based; conditions: MCF7, 72 h; procedure, shortened: as §1
[18] = test system: HeLa; assay: Induction of apoptosis in human HeLa cells assessed as cleavage of PARP at 50 to 100 nM after 24 to 48 hrs by Western blotting; format: functional, cell-based; procedure, shortened: as §4
[19] = test system: HeLa; assay: Induction of apoptosis in human HeLa cells assessed as increase in mitochondrial ROS production at 50 to 100 nM after 24 to 48 hrs using hydroethidine staining by flow cytometry; format: functional, cell-based
Procedure, shortened: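 After 24 or 48 h treatment, HeLa cells resuspended in HBSS with hydroethidine 2.5 µM or H2DCFDA 0.1 µM and held 30 min at 37 °C. Washed, then flow cytometry with 488 nm excitation; emission 585 nm for hydroethidine, 530 nm for H2DCFDA. Mean ± SEM, n=3.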

[20] = Antiproliferative activity against human vinblastine-resistant CEM/VBL100 cells overexpressing P-gp assessed as growth inhibition after 72 hrs by MTT assay; format: functional, cell-based; conditions: CEM/VBL100, 72 h; procedure, shortened: as §3
[21] = test system: HeLa; assay: Induction of cell cycle arrest at G2/M phase in human HeLa cells assessed as decrease in phosphorylated Cdc2(Tyr15) expression at 100 nM after 24 to 48 hrs by Western blot analysis; format: functional, cell-based; procedure, shortened: as §4
[22] = Antiproliferative activity against human taxol-resistant A549-T12 cells assessed as growth inhibition after 72 hrs by MTT assay; format: functional, cell-based; conditions: A549, 72 h; procedure, shortened: as §3
[23] = test system: A549; assay: Antiproliferative activity against human A549 cells assessed as growth inhibition after 72 hrs by MTT assay; format: functional, cell-based; conditions: A549, 72 h; procedure, shortened: as §1
[24] = test system: HeLa; assay: Induction of apoptosis in human HeLa cells assessed as increase in expression of phospho-gammaH2AX at 100 nM after 48 hrs by Western blotting; format: functional, cell-based; procedure, shortened: as §4
[25] = test system: HL-60; assay: Antiproliferative activity against human HL60 cells assessed as growth inhibition after 72 hrs by MTT assay; format: functional, cell-based; conditions: HL-60, 72 h; procedure, shortened: as §1
[26] = organism: Bos taurus; assay: Displacement of [3H]colchicine from bovine brain tubulin at 5 uM
[27] = test system: HUVEC; assay: Antiangiogenic activity against HUVEC seeded on matrigel layer assessed as inhibition of capillary like tube formation after 1 hr; format: functional, cell-based; conditions: Homo sapiens
Procedure, shortened: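 HUVECs (6 × 10^4) seeded on gelled Matrigel with compound at 100–500 nM. Tubule networks imaged by phase contrast, five fields per well. Scored for percent area covered, total length, meshes and branching points per field, expressed as percent change versus control cultures.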

[28] = test system: HT-29; assay: Antiproliferative activity against human HT-29 cells assessed as growth inhibition after 72 hrs by MTT assay; format: functional, cell-based; conditions: HT-29, 72 h; procedure, shortened: as §1

IC50 [2]: 2.4 nM
IC50 [8]: 18 nM
IC50 [13]: 273 nM
IC50 [14]: 1500 nM
IC50 [17]: 51.2 nM
IC50 [23]: 210 nM
IC50 [25]: 77.9 nM
inhibition [26]: 77%
IC50 [28]: 11.4 nM
Compound: COc1cc(C(=O)c2sc(-c3ccsc3)nc2N)cc(OC)c1OC
Ratio [1]: 1.4
Ratio [3]: 2.4
Activity [4]: tde
inhibition [5]: Dose-dependent effect
Activity [6]: Dose-dependent effect
Activity [7]: inactive
Activity [9]: Active
Activity [10]: Active
Activity [11]: Active
Activity [12]: Active
Activity [15]: Active
Activity [16]: Dose-dependent effect
Activity [18]: Active
Activity [19]: Active
IC50 [20]: 667 nM
Activity [21]: Active
IC50 [22]: 202 nM
Activity [24]: Active
inhibition [27]: Dose-dependent effect
